Test results from ChEMBL document CHEMBL4422632, “Design of Novel Inhibitors of Human Thymidine Phosphorylase: Synthesis, Enzyme Inhibition, in Vitro Toxicity, and Impact on Human Glioblastoma Cancer” (J Med Chem, 2019).
Activity calls are given as the source filed them. The calls are words filed in the database; no cut-off is given here.

Columns and labels:
[1] = Cytotoxicity against human HepG2 cells assessed as cell viability at 25 uM after 72 hrs by MTT assay relative to control; assay type: cell-based; settings: read-out: Activity
Method in brief: (§1)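 Cells grown in DMEM with 10% FBS at 37 °C, 5% CO₂; seeded 2 x 10³ cells/well, adhered 24 h, then exposed 72 h. MTT: 1 mg/mL for 3 h, formazan in DMSO, absorbance 595 nm. NRU: neutral red 25 µg/mL in serum-free medium for 3 h, desorbed in ethanol:acetic acid:water. Viability as % of untreated control; mean ± SEM of three to five independent experiments in triplicate.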

[2] = Cytotoxicity against human HepG2 cells assessed as cell viability at 25 uM after 72 hrs by neutral red uptake-based assay relative to control; settings: read-out: Activity; method in brief: as §1
[3] = Cytotoxicity against human HepG2 cells assessed as cell viability at 50 uM after 72 hrs by MTT assay relative to control; assay type: cell-based; settings: read-out: Activity; method in brief: as §1
[4] = Cytotoxicity against human HepG2 cells assessed as cell viability at 500 uM after 72 hrs by MTT assay relative to control; assay type: cell-based; settings: read-out: Activity; method in brief: as §1
[5] = Cytotoxicity against human HepG2 cells assessed as cell viability at 1000 uM after 72 hrs by MTT assay relative to control; assay type: cell-based; settings: read-out: Activity; method in brief: as §1
[6] = Cytotoxicity against human HepG2 cells assessed as cell viability at 50 uM after 72 hrs by neutral red uptake-based assay relative to control; settings: read-out: Activity; method in brief: as §1
[7] = Cytotoxicity against human HepG2 cells assessed as cell viability at 500 uM after 72 hrs by neutral red uptake-based assay relative to control; settings: read-out: Activity; method in brief: as §1
[8] = Cytotoxicity against African green monkey Vero cells assessed as cell viability at 25 uM after 72 hrs by MTT assay relative to control; assay type: cell-based; settings: chlorocebus sabaeus, read-out: Activity; method in brief: as §1
[9] = Cytotoxicity against African green monkey Vero cells assessed as cell viability at 500 uM after 72 hrs by MTT assay relative to control; assay type: cell-based; settings: chlorocebus sabaeus, read-out: Activity; method in brief: as §1
[10] = Cytotoxicity against African green monkey Vero cells assessed as cell viability at 1000 uM after 72 hrs by MTT assay relative to control; assay type: cell-based; settings: chlorocebus sabaeus, read-out: Activity; method in brief: as §1
[11] = Cytotoxicity against African green monkey Vero cells assessed as cell viability at 50 uM after 72 hrs by neutral red uptake-based assay relative to control; settings: chlorocebus sabaeus, read-out: Activity; method in brief: as §1
[12] = Cytotoxicity against African green monkey Vero cells assessed as cell viability at 100 uM after 72 hrs by neutral red uptake-based assay relative to control; settings: chlorocebus sabaeus, read-out: Activity; method in brief: as §1
[13] = Cytotoxicity against human HaCaT cells assessed as cell viability at 50 uM after 72 hrs by MTT assay relative to control; assay type: cell-based; settings: read-out: Activity; method in brief: as §1
[14] = Cytotoxicity against human HaCaT cells assessed as cell viability at 1000 uM after 72 hrs by MTT assay relative to control; assay type: cell-based; settings: read-out: Activity; method in brief: as §1
[15] = Cytotoxicity against human HaCaT cells assessed as cell viability at 25 uM after 72 hrs by neutral red uptake-based assay relative to control; settings: read-out: Activity; method in brief: as §1
[16] = Cytotoxicity against human HaCaT cells assessed as cell viability at 100 uM after 72 hrs by neutral red uptake-based assay relative to control; settings: read-out: Activity; method in brief: as §1
[17] = Cytotoxicity against human HaCaT cells assessed as cell viability at 500 uM after 72 hrs by neutral red uptake-based assay relative to control; settings: read-out: Activity; method in brief: as §1
[18] = Cytotoxicity against mouse RAW264.7 cells assessed as cell viability at 25 uM after 72 hrs by MTT assay relative to control; assay type: cell-based; settings: read-out: Activity
Method in brief: (§2)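 Cells kept in DMEM with 10% heat-inactivated FBS, 1% penicillin-streptomycin and 0.1% fungizone at 37 °C, 5% CO₂. U-87 MG seeded at 2 x 10^3 cells/well, RAW 264.7 at 5 x 10^2, adhered 24 h, then exposed 72 h. MTT: 1 mg/mL for 3 h, formazan in DMSO, A595. NRU: 25 μg/mL dye, 3 h, ethanol:acetic acid:water desorb. Untreated wells = 100%; three to five independent experiments in triplicate.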

[19] = Cytotoxicity against mouse RAW264.7 cells assessed as cell viability at 50 uM after 72 hrs by MTT assay relative to control; assay type: cell-based; settings: read-out: Activity; method in brief: as §2
[20] = Cytotoxicity against mouse RAW264.7 cells assessed as cell viability at 1000 uM after 72 hrs by MTT assay relative to control; assay type: cell-based; settings: read-out: Activity; method in brief: as §2
[21] = Cytotoxicity against mouse RAW264.7 cells assessed as cell viability at 100 uM after 72 hrs by neutral red uptake-based assay relative to control; settings: read-out: Activity; method in brief: as §2
[22] = Cytotoxicity against human U87MG cells assessed as cell viability at 25 uM after 72 hrs by MTT assay relative to control; assay type: cell-based, U-87MG ATCC; settings: read-out: Activity; method in brief: as §2
[23] = Cytotoxicity against human U87MG cells assessed as cell viability at 100 uM after 72 hrs by MTT assay relative to control; assay type: cell-based, U-87MG ATCC; settings: read-out: Activity; method in brief: as §1
[24] = Cytotoxicity against human U87MG cells assessed as cell viability at 500 uM after 72 hrs by MTT assay relative to control; assay type: cell-based, U-87MG ATCC; settings: read-out: Activity; method in brief: as §2
[25] = Cytotoxicity against human U87MG cells assessed as cell viability at 50 uM after 72 hrs by neutral red uptake-based assay relative to control; design: species or system U-87MG ATCC; settings: read-out: Activity; method in brief: as §2
[26] = Cytotoxicity against human U87MG cells assessed as cell viability at 500 uM after 72 hrs by neutral red uptake-based assay relative to control; design: species or system U-87MG ATCC; settings: read-out: Activity; method in brief: as §2
Cytochrome P450 2C9 = Cytochrome P450 2C9 (Homo sapiens, UniProt P11712); experiment: Inhibition of CYP2C9 in human liver microsomes by HPLC-MS/MS analysis; assay type: ADME
Cytochrome P450 2C19 = Cytochrome P450 2C19 (Homo sapiens, UniProt P33261); experiment: Inhibition of CYP2C19 in human liver microsomes by HPLC-MS/MS analysis; assay type: ADME
[27] = Half life in human liver S9 fraction at 2 uM up to 30 mins in presence of NADPH by HPLC-MS/MS analysis; assay type: ADME, subcellular
[28] = Elimination rate constant in CF1 mouse at 50 mg/kg, ip by non-compartmental analysis; assay type: ADME, organism-based; settings: in vivo
[29] = AUCt in CF1 mouse at 50 mg/kg, ip by non-compartmental analysis; assay type: ADME, organism-based; settings: in vivo
Method in brief: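 Male CF1 mice received a single ip injection of 50 mg/kg in 0.9% saline; 3 animals per time point, killed 0.03, 0.08, 0.25, 0.5, 1 and 2 h after dosing; blood collected in heparin tubes.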

U-87 MG [30] = experiment: Antitumor activity against human U87MG cells xenografted in BALB/c nude mouse assessed as tumor growth inhibition 50 mg/kg/day, ip administered for 14 days; assay type: functional, organism-based; settings: U-87MG ATCC
Method in brief: (§3)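 5 x 10⁵ U-87 MG cells implanted subcutaneously in right flank of male BALB/c nude mice; at about 50 mm³, randomized to saline or ip 50 mg/kg/day, with temozolomide 50 mg/kg/day in the combination arm, for 14 days. Relative tumor volume = volume on day / day 0; TGI on day 14 = [1 − RTV treated/RTV control] x 100. Two-way ANOVA with Bonferroni.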

U-87 MG [31] = experiment: Antitumor activity against human U87MG cells xenografted in BALB/c nude mouse assessed as tumor growth inhibition 50 mg/kg/day, ip administered for 14 days co-treated with temozolamide; assay type: functional, organism-based; settings: U-87MG ATCC; method in brief: as §3
[32] = Toxicity in nude BALB/c mouse xenografted with human U87MG cells assessed as reduction in body weight at 50 mg/kg, […] co-treated with temozolamide; assay type: organism-based; settings: in vivo, ip, 120 h

Cytochrome P450 2C19, sequence (P33261 whole entry): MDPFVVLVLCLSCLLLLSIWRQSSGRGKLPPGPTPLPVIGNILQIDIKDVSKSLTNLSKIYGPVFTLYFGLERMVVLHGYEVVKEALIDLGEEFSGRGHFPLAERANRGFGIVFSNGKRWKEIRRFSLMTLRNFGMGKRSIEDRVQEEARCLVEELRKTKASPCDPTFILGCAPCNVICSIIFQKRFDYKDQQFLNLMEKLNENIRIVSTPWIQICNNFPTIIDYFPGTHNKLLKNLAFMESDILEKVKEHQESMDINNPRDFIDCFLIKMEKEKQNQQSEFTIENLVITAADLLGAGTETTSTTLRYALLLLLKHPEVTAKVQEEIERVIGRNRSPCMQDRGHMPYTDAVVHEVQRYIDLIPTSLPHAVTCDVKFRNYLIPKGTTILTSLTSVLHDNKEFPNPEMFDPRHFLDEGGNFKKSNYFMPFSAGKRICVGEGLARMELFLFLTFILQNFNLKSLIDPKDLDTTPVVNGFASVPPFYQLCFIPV
Cytochrome P450 2C9, sequence (P11712 whole entry): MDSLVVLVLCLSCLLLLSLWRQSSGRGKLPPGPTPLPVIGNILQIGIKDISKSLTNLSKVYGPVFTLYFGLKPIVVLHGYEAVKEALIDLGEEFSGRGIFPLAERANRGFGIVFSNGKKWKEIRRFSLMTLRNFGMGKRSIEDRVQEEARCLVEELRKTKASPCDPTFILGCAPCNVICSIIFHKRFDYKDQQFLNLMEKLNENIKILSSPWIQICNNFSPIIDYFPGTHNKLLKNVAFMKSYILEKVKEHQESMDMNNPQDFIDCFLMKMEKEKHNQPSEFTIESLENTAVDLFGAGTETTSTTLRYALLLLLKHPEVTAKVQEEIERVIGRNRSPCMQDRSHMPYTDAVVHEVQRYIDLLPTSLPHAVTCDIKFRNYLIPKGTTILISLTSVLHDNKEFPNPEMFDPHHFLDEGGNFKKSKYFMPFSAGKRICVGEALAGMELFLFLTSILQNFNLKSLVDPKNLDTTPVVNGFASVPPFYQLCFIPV

O=c1[nH]c(CNC(CO)CO)c(I)c(=O)[nH]1
viability at 72 h, 25 µM [1]: 103% | viability at 72 h, 25 µM [2]: 102% | viability at 72 h, 50 µM [3]: 100% | viability at 72 h, 500 µM [4]: 94% | viability at 72 h, 1000 µM [5]: 82% | viability at 72 h, 50 µM [6]: 103% | viability at 72 h, 500 µM [7]: 96% | viability at 72 h, 25 µM [8]: 101% | viability at 72 h, 500 µM [9]: 84% | viability at 72 h, 1000 µM [10]: 75% | viability at 72 h, 50 µM [11]: 112% | viability at 72 h, 100 µM [12]: 108% | viability at 72 h, 50 µM [13]: 95% | viability at 72 h, 1000 µM [14]: 81% | viability at 72 h, 25 µM [15]: 100% | viability at 72 h, 100 µM [16]: 104% | viability at 72 h, 500 µM [17]: 95% | viability at 72 h, 25 µM [18]: 103% | viability at 72 h, 50 µM [19]: 99% | viability at 72 h, 1000 µM [20]: 72% | viability at 72 h, 100 µM [21]: 97% | viability at 72 h, 25 µM [22]: 101% | viability at 72 h, 100 µM [23]: 96% | viability at 72 h, 500 µM [24]: 89% | viability at 72 h, 50 µM [25]: 101% | viability at 72 h, 500 µM [26]: 93% | IC50 (Cytochrome P450 2C9): > 100 µM | IC50 (Cytochrome P450 2C19): > 100 µM | half-life at 2 µM [27]: 28.1 min | k el [28]: 0.000383 s⁻¹ | AUC(0-t) [29]: 16900 ng·h/mL | TGI (U-87 MG [30]): Active | TGI (U-87 MG [31]): Active | Activity [32]: Non-Toxic
